Measured values reported in PMC12023741 (RSC Advances, 2025).

Key:
HCT-116 cell line = assay: MTT assay, HCT-116; type: cell-based; settings: for antitumor effect (in words): HCT-116, MTT assay, compared to DOX
[1] = DPPH free radical scavenging; type: biochemical; settings: read-out: DPPH scavenging activity IC50; stable DPPH radical; mean ± SE, n = 3
Summary of the method: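 Radical-scavenging capacity of the test compounds toward DPPH was measured by a modified Zheleva-Dimitrova procedure. Scavenging activity was recorded and IC50 values were derived from it. Data are mean ± SE, n = 3.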

MCF-7 cell line = assay: MTT assay, MCF-7; type: cell-based; settings: for antitumor effect (in words): MCF-7, MTT assay, compared to DOX
HepG2 cell line = assay: MTT assay, HepG2; type: cell-based; settings: for antitumor effect (in words): HepG2, MTT assay, compared to DOX
[2] = system: WI-38 normal cells (human lung fibroblast); assay: MTT assay, WI-38 normal cells; type: cell-based

| Structure (SMILES) | antitumor effect (in words) (HCT-116 cell line) | IC50 [1] [µM] | antitumor effect (in words) (MCF-7 cell line) | antitumor effect (in words) (HepG2 cell line) | cytotoxic effect on normal cells (in words) [2] | IC50 (HCT-116 cell line; Homo sapiens, HCT-116) [µM] | IC50 (MCF-7 cell line; Homo sapiens, MCF7) [µM] | IC50 (HepG2 cell line; Homo sapiens, HepG2) [µM] |
| --- | --- | --- | --- | --- | --- | --- | --- | --- |
| NC1=NN(c2ccccc2)C(=O)C1/N=N/c1ccc(C(=O)C=Cc2ccccc2)cc1 (stereo not drawn) [Compound 3a, 5-Amino-4-((E)-(4-cinnamoylphenyl)diazenyl)-2-phenyl-2,4-dihydro-3H-pyrazol-3-one] | impressive antitumor effects | 21.4 ± 0.17 | impressive antitumor effects | impressive antitumor effects |  |  |  |  |
| COc1cc(/C=C/C(=O)c2ccc(/N=N/C3C(=O)N(c4ccccc4)N=C3N)cc2)ccc1O (stereo not drawn) [Compound 3b, 5-Amino-4-((E)-(4-((E)-3-(4-hydroxy-3-methoxyphenyl)acryloyl)phenyl)diazenyl)-2-phenyl-2,4-dihydro-3H-pyrazol-3-one] |  | 19.95 ± 0.14 |  |  | safe toxic profile on normal cells | 6.34 ± 0.5 | 3.92 ± 0.2 | 5.03 ± 0.4 |
| NC1=NN(c2ccccc2)C(=O)C1/N=N/c1ccc(C(=O)/C=C/c2ccc(O)cc2)cc1 (stereo not drawn) [Compound 3c, 5-Amino-4-((E)-(4-((E)-3-(4-hydroxyphenyl)acryloyl)phenyl)diazenyl)-2-phenyl-2,4-dihydro-3H-pyrazol-3-one] | weak effect | 94.18 ± 0.45 | weak effect | weak effect |  |  |  |  |
| NC1=NN(c2ccccc2)C(=O)C1/N=N/c1ccc(C(=O)/C=C/c2ccccc2O)cc1 (stereo not drawn) [Compound 3d, 5-Amino-4-((E)-(4-((E)-3-(2-hydroxyphenyl)acryloyl)phenyl)diazenyl)-2-phenyl-2,4-dihydro-3H-pyrazol-3-one] | moderate effect | 48.59 ± 0.28 | moderate effect | moderate effect |  |  |  |  |
| CN(C)c1ccc(/C=C/C(=O)c2ccc(/N=N\C3C(=O)N(c4ccccc4)N=C3N)cc2)cc1 (stereo not drawn) [Compound 3e, 5-Amino-4-((Z)-(4-((E)-3-(4-(dimethylamino)phenyl)acryloyl)phenyl)diazenyl)-2-phenyl-2,4-dihydro-3H-pyrazol-3-one] | moderate effect | 32.79 ± 0.21 | moderate effect | moderate effect |  |  |  |  |
| NC1=NN(c2ccccc2)C(=O)C1/N=N/c1ccc(C(=O)C=Cc2ccco2)cc1 (stereo not drawn) [Compound 3f, (E)-3-Amino-4-((4-(3-(furan-2-yl)acryloyl)phenyl)diazenyl)-1-phenyl-1H-pyrazol-5(4H)-one] | impressive antitumor effects | 27.25 ± 0.19 | impressive antitumor effects | impressive antitumor effects |  |  |  |  |
| NC1=NN(c2ccccc2)C(=O)C1/N=N/c1ccc(C(=O)/C=C/C=C/c2ccccc2)cc1 (stereo not drawn) [Compound 3g, 5-Amino-2-phenyl-4-((E)-(4-((2E,4E)-5-phenylpenta-2,4-dienoyl)phenyl)diazenyl)-2,4-dihydro-3H-pyrazol-3-one] | weak effect | 73.63 ± 0.39 | weak effect | weak effect |  |  |  |  |
| O=C1O[C@H]([C@@H](O)CO)C(O)=C1O [L-ascorbic acid, reference compound] |  | 16.81 ± 0.1 |  |  |  |  |  |  |
